# High-throughput results deposited in PubChem BioAssay by The Scripps Research Institute Molecular Screening Center.
# Sampled rows, rich in hits. Any-hit rate of the full collection: about 2.9%.
# CHO-K1 Ca antag – nonselective inhibitor or artifact in parental CHO-K1 cells | hit rate 0.6% among 360,000 | AID 602250 | ATP-induced calcium, Fluo-8 fluorescence | inhibition, % at 3 µM;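 active means inhibition above a per-plate cutoff, the plate's mean sample inhibition plus 3 SD, cut at about 24% in these data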
# CHO parental Ca – signal in parental CHO cells, OX1R antagonist counter-screen; AID 463079; parental CHO-K1, ATP-induced calcium, Fluo-8 fluorescence; hit rate 0.63% among 330,000; inhibition, % at 5.6 µM;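 active means inhibition above that plate's mean sample inhibition plus 3 SD, cut at about 26% in these data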
#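 Assay system – parental CHO cells · Reagent – ATP stimulus · Detection – intracellular calcium via Fluo-8 no-wash fluorescent dye · Evaluation – percent inhibition of ATP-evoked calcium rise, normalized to controls · Controls – ATP wells versus no-ATP DMSO wells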
# M1 PAM parental – counter-screen for M1 PAMs: effect in parental CHO-K1 cells. ATP EC20, Fluo-8 calcium fluorescence; 0% at ATP EC20, 100% at ATP max. activation, % at 3 µM. hit rate 0.02% among 360,000;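 active means activation above the run cutoff, the mean activation of all test compounds plus 3 SD, cut at about 40% in these data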;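 further: peak over basal fluorescence ratio in a 140 s read after ATP addition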
# OX1R antag-1 – human HCRTR1 antagonism; AID 434989; CHO/OX1R cells, Fluo-8 calcium fluorescence, orexin A; O43613; inhibition, % at 5 µM; hit rate 0.43% among 330,000;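 active means inhibition above its plate's threshold, mean inhibition of all tested compounds on the plate plus 3 SD, cut at about 37% in these data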
# Target sequence (O43613 whole entry, looked up): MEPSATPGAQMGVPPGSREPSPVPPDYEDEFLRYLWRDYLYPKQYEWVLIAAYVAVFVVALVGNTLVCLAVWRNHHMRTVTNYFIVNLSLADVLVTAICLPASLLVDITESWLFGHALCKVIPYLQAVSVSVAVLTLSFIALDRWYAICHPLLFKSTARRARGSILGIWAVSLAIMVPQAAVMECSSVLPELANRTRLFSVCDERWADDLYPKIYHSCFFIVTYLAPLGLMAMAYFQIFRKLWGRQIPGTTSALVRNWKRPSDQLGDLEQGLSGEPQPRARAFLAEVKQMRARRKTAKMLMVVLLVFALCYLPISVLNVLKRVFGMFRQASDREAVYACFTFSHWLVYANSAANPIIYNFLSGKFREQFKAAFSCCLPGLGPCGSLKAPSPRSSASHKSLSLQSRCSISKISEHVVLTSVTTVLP
# OX1R antag-2 – OX1R (human) antagonism; O43613; OX1R-expressing cells, FRET antagonist read-out; inhibition, % at 6.6 µM; hit rate 1.8% among 330,000; in the data active means inhibition mostly above about 38%, no sharp cut-off; inactive means mostly below about 40%
# CHO-K1 Ca ag – nonselective activator or artifact in parental CHO-K1 cells. Fluo-8 calcium fluorescence; scaled to maximal ATP response, vehicle zero. activation, % at 3 µM. hit rate 0.48% among 360,000; in the data active means activation above about 15%;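 further: untransfected CHO-K1 host cells lacking M1 receptor as counterscreen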
# OX1R HTRF confirm – OX1R (human) antagonism, HTRF confirmed. hit rate 49% among 1,800. shares compounds with OX1R antag-2. AID 492964. OX1R-expressing cells, HTRF antagonist assay. inhibition, % at 6.6 µM; in the data active means inhibition above about 55%;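 further: CHO cells expressing OX1R stimulated with orexin A at about EC80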
# CHO-K1 HTRF – counter-screen for OX1R antagonists: effect in parental CHO-K1 cells; inhibition, % at 6.6 µM; shares compounds with OX1R antag-2; HTRF counterscreen; hit rate 48% among 1,800; in the data active means inhibition above about 17%
# A number is an active result; i = inactive; nt = not tested or not shown.
SMILES,CHO-K1 Ca antag,CHO parental Ca,M1 PAM parental,OX1R antag-1,OX1R antag-2,CHO-K1 Ca ag,OX1R HTRF confirm,CHO-K1 HTRF
O=C1OCCC1=COCCOC=C1CCOC1=O,i,nt,i,nt,nt,i,nt,nt
COc1ccc(-c2nn(CCC(=O)O)cc2/C=C2\SC(N)=NC2=O)cc1,i,i,i,i,77,i,i,31
CSc1cccc(NC(=O)/C=C/c2cccc(Cl)c2)c1,i,i,i,i,78,i,71,i
Cn1c(=O)c2c(nc(N3CCCCCC3)n2CC(=O)c2ccccc2)n(C)c1=O,i,i,i,i,i,i,nt,nt
O=[N+]([O-])c1ccc(N2CCCCC2)s1,i,i,i,i,100.7,i,i,70.2
COc1ccc(NC(=O)C2CCCCN2S(=O)(=O)c2ccc(F)cc2)cc1 (stereo not drawn),i,i,i,i,87,i,i,i
COc1ccc(-n2nc3cc(C)c(N)c(Br)c3n2)cc1,i,i,i,i,91.8,i,i,i
COc1c(C)cc(C(=O)C2CCCN(C(=O)c3ccc4cc[nH]c4c3)C2)cc1C (stereo not drawn),i,i,i,i,82,i,72,i
CC1(C)Cc2ccccc2C2=NNC(=O)C2=N1,i,i,i,i,117,i,i,78
COc1cccc(/C=N/NC(=O)C(=O)Nc2ccccc2OC(F)(F)C(F)F)c1O,i,i,i,i,96.5,i,93.3,i
CCCCCN1C(=O)Cn2c(nc3ccccc3c2=O)C1C (stereo not drawn),i,i,i,i,i,i,nt,nt
O=C(CCNS(=O)(=O)c1cccc2nsnc12)N1CCN(c2ccccn2)CC1,i,i,i,i,127.3,i,i,22.6
CC1(C(=O)NS(=O)(=O)c2cccc(OC(F)F)c2)CCN1C(=O)CCc1cccs1 (stereo not drawn),i,nt,i,nt,nt,i,nt,nt
CC1(c2ccc3noc(-c4cccc(F)c4)c3c2)OCCO1,i,i,i,i,i,i,nt,nt
CC1(c2ccc(OC(F)F)cc2)NC(=O)N(CC(=O)Nc2ccc(S(N)(=O)=O)cc2)C1=O (stereo not drawn),i,i,i,i,i,i,nt,nt
COc1ccc(NC(=O)c2cccnc2)c([N+](=O)[O-])c1,i,i,i,i,123,i,i,i
Cc1ccc(CNc2ccc(N3CCN(C)CC3=O)cc2)cc1,i,i,i,i,i,i,nt,nt
O=C(O)CCC(=O)Nc1nc2nc(-c3ccccc3)cc(-c3ccccc3)n2n1,i,i,i,i,109.2,i,i,i
Cc1onc(-c2c(F)cccc2Cl)c1C(=O)Nc1ccc(S(=O)(=O)N2CCOCC2)cc1,i,i,i,i,i,i,nt,nt
COc1cccc2cc(-c3nc4ccccc4o3)c(=O)oc12,i,i,i,i,123.2,i,i,18.1
Cc1ccc(C(=O)/C=C2\NCC(C)NC2=O)cc1 (stereo not drawn),i,i,i,i,78,i,i,18
Cn1c(N=NC(=O)c2ccccc2)c(O)c2ccccc21,i,i,i,i,137,i,98,52
Cc1cc(NC(=O)c2cncc(Br)c2)ccc1NC(=O)c1cc2ccccc2o1,i,i,i,i,i,i,nt,nt
O=c1nc(-c2ccccc2)cn[nH]1,i,i,i,i,148.3,i,i,36.8
COc1ccc(NC(=O)CCNS(=O)(=O)c2cccc3nonc23)c(OC)c1,i,i,i,i,i,i,nt,nt
SMILES,CHO-K1 Ca antag,CHO parental Ca,M1 PAM parental,OX1R antag-1,OX1R antag-2,CHO-K1 Ca ag,OX1R HTRF confirm,CHO-K1 HTRF
O=C(CN1CCCC1c1ccc2c(c1)OCCO2)NC(=O)Nc1ccccc1F (stereo not drawn),i,nt,i,nt,nt,i,nt,nt
O=C(CCS(=O)(=O)c1cccc2nsnc12)NCc1ccccc1,i,i,i,i,120,i,i,39
CCC1(C)N=c2c(c(=O)n(C)c(=O)n2C)=NO1 (stereo not drawn),i,i,i,i,123,i,i,26
COc1ccc(/C=C2\OC(=O)c3c(OC)cccc32)cc1OC,i,i,i,i,78.5,i,66.0,i
COC(=O)Nc1nn(-c2ccc(C)cc2)c(=O)c(C#N)c1C,i,i,i,i,137,i,56,68
CSc1ccc(Cl)c(C(=O)OCC(=O)N2CCN(c3ccccc3)CC2)c1,i,nt,i,nt,nt,i,nt,nt
O=C(c1ccc(N2CCN(C(=O)c3ccc(F)cc3F)CC2)cc1)c1cccc(F)c1,i,i,i,i,i,i,nt,nt
Cc1cc(C(=O)COC(=O)C2=COCCO2)c(C)n1-c1ccc2c(c1)OCO2,i,i,i,i,i,i,nt,nt
COc1cc(OC)cc(C(=O)Nc2cccc3cccnc23)c1,i,i,i,i,80.7,i,75.2,i
CC(C)[C@H](NC(=O)OCc1ccccc1)C(=O)OCC(=O)N1CCCCC1,i,nt,i,nt,nt,i,nt,nt
CN(C)c1ccnc(SCc2ccccc2Cl)c1C#N,i,i,i,i,i,i,nt,nt
COc1ccc(C2(c3ccc(OC)cc3)NC(=O)N(CC(=O)Nc3ccc(OC(F)F)cc3)C2=O)cc1,i,i,i,i,i,i,nt,nt
CCc1ccccc1NC(=O)Nc1ccc(F)cc1F,i,i,i,i,i,i,nt,nt
Cc1ccc(NC(=O)c2oc3ccccc3c2C)nc1,i,i,i,i,84.3,i,78.7,i
CCNc1ccc(C(=O)OCC(=O)N2CCCC2)cc1[N+](=O)[O-],i,i,i,i,139.7,i,i,56.3
O=C1c2cccc3cccc(c23)C(=O)N1/N=C/c1ccc(O)cc1O,i,i,i,i,99,i,i,64
COc1ccccc1CC(=O)Nc1ccon1,i,i,i,i,i,i,nt,nt
O=C(NC1CCCN(C2Cc3ccccc3C2)C1)c1ccc(F)cc1Cl (stereo not drawn),i,i,i,i,i,i,nt,nt
O=Cc1c(Sc2ccccn2)nc2ccccn2c1=O,i,i,i,i,96,i,i,45
CCOC(=O)C[C@H]1c2ccccc2S(=O)(=O)N1C1CC1,i,i,i,i,i,i,nt,nt
CCCn1c(=O)n(CC(=O)NCC2CCCO2)c(=O)c2c3c(sc21)COC(C)(C)C3 (stereo not drawn),i,i,i,i,i,i,nt,nt
CCN(CC)c1ccc2cc(C(N)=O)c(=N)oc2c1,i,i,i,i,i,i,nt,nt
COCCCNC(=O)CN1C(=O)/C(=C/c2ccccc2C)Sc2ccccc21,i,i,i,i,i,i,nt,nt
CC(C)N(C(=O)Nc1ccc2nsnc2c1)C(C)C,nt,i,nt,i,142.9,nt,i,30.5
O=C(Nc1nnc(SCc2ccc(F)cc2)s1)C1CC(=O)N(Cc2ccccc2)C1 (stereo not drawn),i,i,i,i,i,i,nt,nt
Cn1cc([N+](=O)[O-])c(C(=O)N/N=C/c2ccc([N+](=O)[O-])cc2)n1,i,i,i,i,109.5,i,i,58.5
